{
  "source": "ChEMBL document CHEMBL1149314",
  "about": "“Synthesis of AZT 5'-triphosphate mimics and their inhibitory effects on HIV-1 reverse transcriptase” (J Med Chem, 2004)",
  "key": {"[1]": {"assay": "Inhibition of HIV1 reverse transcriptase", "design": "species or system Human immunodeficiency virus 1", "in_short": "(§1)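 HIV reverse transcriptase (type B, 66 kDa subunit) at 2 nM with 1 µg/mL primed poly(A) RNA and 5 µM dTTP, in 50 mM Tris-HCl pH 8.1, 6.5 mM MgCl2, 100 mM NaCl and 10 mM DTT. Compounds were tested up to 500 µM final. Reactions were started with enzyme, run 10 min at 37 °C and stopped with EDTA. DNA was read by PicoGreen fluorescence (ex 480/em 538 nm), with no-enzyme or no-dTTP blanks. Percent inhibition was blank-corrected; Ki came from titration fitted to a competitive model.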"}, "[2]": {"test_system": "Human immunodeficiency virus 1", "assay": "Inhibition of HIV1 reverse transcriptase at 0.5 uM", "in_short": "as §1"}, "Serum": {"test_system": "Serum", "assay": "(§2) Stability in fetal calf serum at 500 uM at 37 degC", "assay_type": "ADME, cell-free, Bos taurus", "details": "cattle, serum, 500 µM", "in_short": "(§3)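 Fetal calf serum at 10% v/v final, with 500 µM nucleotide mimic in 50 mM Tris-HCl pH 7.4 and 0.1 mM MgCl2, at 37 °C. Timed aliquots were quenched in cold methanol, extracted, dried and run on ion-pair reverse-phase HPLC. Half-life came from remaining parent through 48 h, given as >48 h if over 50% remained; unmodified nucleoside triphosphates were positive controls.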"}, "[3]": {"assay": "Stability in CEM cell extract", "assay_type": "ADME", "details": "human, CEM (CCRF-CEM) cell extract", "in_short": "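Clarified lysate of CEM cells (10^7 cells per 100 µL Tris/glycerol/Triton buffer, freeze-thaw lysed) at 50% v/v, with 500 µM nucleotide mimic in 50 mM Tris-HCl pH 7.4 and 0.1 mM MgCl2, at 37 °C. Samples were taken from 0 to 48 h into cold methanol, dried and analysed by ion-pair reverse-phase HPLC. Half-life came from remaining parent, given as >48 h if over 50% remained intact; unmodified NTPs were controls.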"}, "[4]": {"assay": "as §2", "assay_type": "ADME, cell-free, Bos taurus", "details": "cattle, fetal calf serum", "in_short": "as §3"}},
  "data": [
    {"compound": "CNP(=O)(O)C(F)(F)P(=O)(O)OP(=O)(O)OC[C@@H]1O[C@H](n2cc(C)c(=O)[nH]c2=O)C[C@H]1N=[N+]=[N-]", "values": [
      {"measurement": "Ki", "setting": "[1]", "result": 124, "unit": "nM"}
    ]},
    {"compound": "Cc1cn([C@@H]2C[C@@H](N=[N+]=[N-])[C@H](COP(=O)(O)OP(=O)(O)C(F)(F)P(=O)(O)Nc3ccccc3)O2)c(=O)[nH]c1=O", "values": [
      {"measurement": "Ki", "setting": "[1]", "result": 254, "unit": "nM"}
    ]},
    {"compound": "Cc1cn([C@@H]2C[C@@H](N=[N+]=[N-])[C@H](COP(=O)(O)OP(=O)(O)C(F)(F)P(=O)(O)O)O2)c(=O)[nH]c1=O", "values": [
      {"measurement": "Ki", "setting": "[1]", "result": 41, "unit": "nM"}
    ]},
    {"compound": "COP(=O)(O)C(F)(F)P(=O)(O)OP(=O)(O)OC[C@@H]1O[C@H](n2cc(C)c(=O)[nH]c2=O)C[C@H]1N=[N+]=[N-]", "values": [
      {"measurement": "Ki", "setting": "[1]", "result": 597, "unit": "nM"}
    ]},
    {"compound": "CCNP(=O)(O)C(F)(F)P(=O)(O)OP(=O)(O)OC[C@@H]1O[C@H](n2cc(C)c(=O)[nH]c2=O)C[C@H]1N=[N+]=[N-]", "values": [
      {"measurement": "Ki", "setting": "[1]", "result": 415, "unit": "nM"}
    ]},
    {"compound": "Cc1cn([C@@H]2C[C@@H](N=[N+]=[N-])[C@H](COP(=O)(O)OP(=O)(O)C(F)(F)P(=O)(O)Oc3ccccc3)O2)c(=O)[nH]c1=O", "values": [
      {"measurement": "Ki", "setting": "[1]", "result": 303, "unit": "nM"}
    ]},
    {"compound": "Cc1cn([C@@H]2C[C@@H](N=[N+]=[N-])[C@H](COP(=O)(O)OP(=O)(O)C(F)(F)P(N)(=O)O)O2)c(=O)[nH]c1=O", "values": [
      {"measurement": "Ki", "setting": "[1]", "result": 234, "unit": "nM"}
    ]},
    {"compound": "Cc1cn([C@@H]2C[C@@H](N=[N+]=[N-])[C@H](COP(=O)(O)C(F)(F)P(=O)(O)OP(=O)(O)c3ccccc3)O2)c(=O)[nH]c1=O", "values": [
      {"measurement": "inhibition", "setting": "[2]", "result": 11.5, "unit": "%"}
    ]},
    {"compound": "Cc1cn([C@@H]2C[C@@H](N=[N+]=[N-])[C@H](COP(=O)(O)OP(=O)(O)C(F)(F)P(=O)(O)N=[N+]=[N-])O2)c(=O)[nH]c1=O", "values": [
      {"measurement": "inhibition", "setting": "[2]", "result": 24, "unit": "%"}
    ]},
    {"compound": "Cc1cn([C@@H]2C[C@@H](N=[N+]=[N-])[C@H](COP(=S)(S)OP(=O)(O)C(F)(F)P(=O)(O)O)O2)c(=O)[nH]c1=O", "note": "(stereo partly drawn)", "values": [
      {"measurement": "inhibition", "setting": "[2]", "result": 19, "unit": "%"}
    ]},
    {"compound": "BP(=O)(OC[C@@H]1O[C@H](n2cc(C)c(=O)[nH]c2=O)C[C@H]1N=[N+]=[N-])OP(=O)(O)C(Cl)(Cl)P(=O)(O)O", "note": "(single isomer, unassigned)", "values": [
      {"measurement": "Ki", "setting": "[1]", "result": 93, "unit": "nM"},
      {"measurement": "t1/2", "setting": "Serum", "result": 45, "unit": "h"}
    ]},
    {"compound": "BP(=O)(OC[C@@H]1O[C@H](n2cc(C)c(=O)[nH]c2=O)C[C@H]1N=[N+]=[N-])OP(=O)(O)C(F)P(=O)(O)O", "note": "(single isomer, unassigned)", "values": [
      {"measurement": "Ki", "setting": "[1]", "result": 27, "unit": "nM"}
    ]},
    {"compound": "BP(=O)(OC[C@@H]1O[C@H](n2cc(C)c(=O)[nH]c2=O)C[C@H]1N=[N+]=[N-])OP(=O)(O)C(F)(F)P(=O)(O)O", "note": "(single isomer, unassigned; diastereomer I)", "values": [
      {"measurement": "Ki", "setting": "[1]", "result": 9.5, "unit": "nM"},
      {"measurement": "half-life", "setting": "[3]", "result": "> 48", "unit": "h"},
      {"measurement": "half-life at 500 µM", "setting": "[4]", "result": "> 48", "unit": "h"}
    ]},
    {"compound": "BP(=O)(OC[C@@H]1O[C@H](n2cc(C)c(=O)[nH]c2=O)C[C@H]1N=[N+]=[N-])OP(=O)(O)C(Cl)(Cl)P(=O)(O)O", "note": "(single isomer, unassigned; diastereomer II)", "values": [
      {"measurement": "Ki", "setting": "[1]", "result": 74, "unit": "nM"},
      {"measurement": "half-life", "setting": "[3]", "result": "> 48", "unit": "h"},
      {"measurement": "half-life at 500 µM", "setting": "[4]", "result": "> 48", "unit": "h"}
    ]},
    {"compound": "BP(=O)(OC[C@@H]1O[C@H](n2cc(C)c(=O)[nH]c2=O)C[C@H]1N=[N+]=[N-])OP(=O)(O)C(F)(F)P(=O)(O)O", "note": "(single isomer, unassigned; diastereomer II)", "values": [
      {"measurement": "Ki", "setting": "[1]", "result": 4560, "unit": "nM"}
    ]},
    {"compound": "BP(=O)(OC[C@@H]1O[C@H](n2cc(C)c(=O)[nH]c2=O)C[C@H]1N=[N+]=[N-])OP(=O)(O)C(F)P(=O)(O)O", "note": "(single isomer, unassigned; diastereomer IV)", "values": [
      {"measurement": "inhibition", "setting": "[2]", "result": 49, "unit": "%"}
    ]},
    {"compound": "BP(=O)(OC[C@@H]1O[C@H](n2cc(C)c(=O)[nH]c2=O)C[C@H]1N=[N+]=[N-])OP(=O)(O)OP(=O)(O)O", "note": "(single isomer, unassigned; form 1)", "values": [
      {"measurement": "Ki", "setting": "[1]", "result": 9.6, "unit": "nM"},
      {"measurement": "t1/2", "setting": "Serum", "result": 6, "unit": "h"}
    ]},
    {"compound": "BP(=O)(OC[C@@H]1O[C@H](n2cc(C)c(=O)[nH]c2=O)C[C@H]1N=[N+]=[N-])OP(=O)(O)OP(=O)(O)O", "note": "(single isomer, unassigned; form 2)", "values": [
      {"measurement": "half-life at 500 µM", "setting": "[4]", "result": 6, "unit": "h"}
    ]},
    {"compound": "Nc1ncnc2c1ncn2[C@@H]1O[C@H](COP(=O)(O)OP(=O)(O)OP(=O)(O)O)[C@@H](O)[C@H]1O", "note": "[ADENOSINE TRIPHOSPHATE]", "values": [
      {"measurement": "half-life at 500 µM", "setting": "[4]", "result": 2, "unit": "h"}
    ]},
    {"compound": "Cc1cn([C@H]2C[C@H](O)[C@@H](COP(=O)(O)OP(=O)(O)OP(=O)(O)O)O2)c(=O)[nH]c1=O", "note": "[DEOXYTHYMIDINE_TRIPHOSPHATE]", "values": [
      {"measurement": "half-life at 500 µM", "setting": "[4]", "result": 2, "unit": "h"}
    ]},
    {"compound": "Cc1cn([C@H]2C[C@H](N=[N+]=[N-])[C@@H](COP(=O)(O)OP(=O)(O)OP(=O)(O)O)O2)c(=O)[nH]c1=O", "note": "[ZIDOVUDINE TRIPHOSPHATE]", "values": [
      {"measurement": "Ki", "setting": "[1]", "result": 8.4, "unit": "nM"},
      {"measurement": "half-life at 500 µM", "setting": "[4]", "result": 2, "unit": "h"}
    ]}
  ]
}
